Assay results pooled from the literature.
Each line is one published result; the experiments were not run side by side. pIC50: −log10 of the molar value.

SMILES	target or system	test	test system	setting	measurement	result
CCCCn1cnc2ccc(-c3ccc(NC(=O)CCC)nc3)cc2c1=O	NCI-H1975	cell growth or viability, CCK-8		72 h	pIC50	5.90
C[C@H](N)C(=O)Nc1ccccc1/N=c1\cc(-c2ccc3c(c2)OCCO3)oc2c([N+](=O)[O-])cccc12	NCI-H1975	cell growth or viability, CCK-8		1 µM	inhibition	1.15%
c1ccc(Oc2ccc(Nc3c4c(nc5ccccc35)CCC4)cc2)cc1	Leishmania amazonensis	parasite growth, MTT		promastigote	pIC50	5.96
Nc1nc2c(ncn2COCCO)c(=O)[nH]1	Human alphaherpesvirus 2	viral replication, inhibitor, qPCR	Vero		pIC50	6.66
COc1ccc2/c(=N/c3ccccc3NC(=O)[C@@H](N)C(C)(C)C)cc(-c3ccc4c(c3)OCCO4)oc2c1	NCI-H1975	cell growth or viability, CCK-8		1 µM	inhibition	4.59%
COc1cccc(NC(=O)Nc2nc3cc(-c4ccc5ncn(Cc6ccccc6)c(=O)c5c4)ccc3s2)c1	NCI-H1975	cell growth or viability, MTT		72 h	pIC50	< 4.70
C[C@@H]1[C@H](O)[C@@H](C)/C=C/C=C/C=C/C=C/C=C/C=C/C=C/[C@H](O[C@@H]2O[C@H](C)[C@@H](O)[C@H](N)[C@@H]2O)C[C@@H]2O[C@](O)(C[C@@H](O)C[C@@H](O)[C@H](O)CC[C@@H](O)C[C@@H](O)CC(=O)O[C@H]1C)C[C@H](O)[C@H]2C(=O)O	Leishmania amazonensis	parasite growth, MTT		promastigote	pIC50	6.55
NCCCCC(=O)Nc1ccccc1/N=c1\cc(-c2ccc3c(c2)OCO3)oc2ccccc12	NCI-H1975	cell growth or viability, CCK-8		1 µM	inhibition	-2.12%
O=C(Nc1nc2cc(-c3ccc4ncn(Cc5ccccc5)c(=O)c4c3)ccc2s1)c1ccccc1	NCI-H1975	cell growth or viability, MTT		72 h	pIC50	< 4.70
CCCC(C)C(=O)Nc1ccc(-c2ccc3ncn(CCC)c(=O)c3c2)cn1 (stereo not drawn)	NCI-H1975	cell growth or viability, CCK-8		72 h	pIC50	5.56
CCNC(=O)Nc1nc2cc(-c3ccc4ncn(Cc5ccccc5)c(=O)c4c3)ccc2s1	NCI-H1975	cell growth or viability, MTT		72 h	pIC50	5.00
CCCCC(=O)Nc1ccc(-c2ccc3ncn(CCC(C)C)c(=O)c3c2)cn1	NCI-H1975	cell growth or viability, CCK-8		72 h	pIC50	6.27
NCC(=O)Nc1ccccc1/N=c1\cc(-c2ccc3c(c2)OCO3)oc2ccccc12	NCI-H1975	cell growth or viability, CCK-8		1 µM	inhibition	1.26%
Cc1ccc(C(=O)Nc2ccc(-c3ccc4ncn(Cc5ccccc5)c(=O)c4c3)cn2)cc1	NCI-H1975	cell growth or viability, CCK-8		72 h	pIC50	< 5.00
CC(C)NC(=O)Nc1nc2cc(-c3ccc4ncn(Cc5ccccc5)c(=O)c4c3)ccc2s1	NCI-H1975	cell growth or viability, MTT		72 h	pIC50	5.26
